Source: article PMC3899495 (Clinical Pharmacokinetics, 2013)
Like-named read-outs stand apart in the source and are kept apart here.

Key:
[1] = varying degrees of impaired hepatic function; cited from earlier work
[2] = Tolerability after single dose; format: in vivo, human; conditions: single 0.4 U/kg s.c. dose(s)
How it was run: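 Adults 18–85 y, BMI ≤40 kg/m2, in five renal-function groups. 0.4 U/kg s.c. into thigh: non-ESRD once; ESRD twice, post-hemodialysis and ~13 h pre-hemodialysis. In-house ≥48 h; follow-up 7–21 days after last dose. Also physical exam, biochemistry, hematology, urinalysis. AEs graded for severity and relationship; severe hypoglycemia = requiring assistance (ADA). Blood glucose sampled to 68 h (ESRD) or 120 h.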

[3] = cited from earlier work
[4] = format: in vivo, human; conditions: single 0.4 U/kg s.c., geometric mean (CV %), n = 6; for AUC0–∞ / C max: serum, ELISA
How it was run: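 Subjects grouped by screening Cockcroft–Gault creatinine clearance. Non-dialysis subjects received one 0.4 U/kg subcutaneous dose (100 U/mL) into a lifted thigh skin fold at 0800 hours. Serum was sampled pre-dose through 120 h. Concentrations were measured by validated sandwich ELISA (mouse anti-human-insulin monoclonal capture, biotinylated mouse monoclonal detection; serum LLOQ 20 pM). Parameters came from individual concentration–time curves; CL/F = dose/AUC0–∞.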

[5] = cited from earlier work; remark: listed apart in the source
[6] = mild renal impairment (CLCR 50–80 mL/min)
[7] = moderate renal impairment (CLCR 30–49 mL/min)
[8] = normal renal function (CLCR >80 mL/min)
[9] = severe renal impairment (CLCR <30 mL/min)

## Insulin degludec
[1]
  effect of impaired hepatic function on ultra-long pharmacokinetic properties: preserved
[2]; 32 subjects exposed
  severe adverse events: None
[2]; all subjects
  severe hypoglycemic episodes: No severe hypoglycemic episodes
[3]
  within-subject variability in glucose-lowering effect (AUC values) compared with insulin glargine: four-times lower
[4]; [6]
  CL/F (apparent clearance, dose/AUC0–∞): 19.1 (31) mL/h/kg
  AUC0–∞: 126,096 (49) pmol·h/L
  C max: 3,502 (30) pmol/L
[4]; [7]
  CL/F (apparent clearance, dose/AUC0–∞): 20.5 (39) mL/h/kg
  AUC0–∞: 117,646 (32) pmol·h/L
  C max: 3,237 (39) pmol/L
[4]; [8]
  CL/F (apparent clearance, dose/AUC0–∞): 22.0 (32) mL/h/kg
  AUC0–∞: 109,472 (26) pmol·h/L
  C max: 3,085 (28) pmol/L
[4]; [9]
  CL/F (apparent clearance, dose/AUC0–∞): 18.9 (24) mL/h/kg
  AUC0–∞: 127,268 (28) pmol·h/L
  C max: 3,918 (28) pmol/L

## insulin aspart
[5]
  effect of impaired renal function on pharmacokinetics: reportedly unaffected

## insulin detemir
[5]
  effect of impaired renal function on pharmacokinetics: reportedly unaffected

## insulin lispro
[5]; patients with diabetes
  effect of impaired renal function on pharmacokinetics: affect the pharmacokinetics

## regular human insulin
[5]; patients with diabetes
  effect of impaired renal function on pharmacokinetics: affect the pharmacokinetics
